These entries were drawn from the full list.
PGC1a acetyl up: raises PGC1a acetylation signal in U2OS cells; U2OS PGC1a acetylation AlphaScreen, overnight; activation, % at 15.6 µM; hit rate 0.21% among 350,000;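 active means every replicate reaching activation of at least 50%, whatever the mean replicate activation; inconclusive means replicates that disagree or another doubt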;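 further: hits raise the AlphaScreen acetylation signal above neutral controls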
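System: Flag-PGC1a/GCN5 U2OS cells | Quantity: 7000 cells/well | Times: Overnight compound treatment, 37 °C | Measured by: AlphaScreen proximity luminescence, anti-acetyl-lysine antibody | Dosing: One concentration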
G6PC hep suppr: hepatocyte G6PC expression change via PGC-1a acetylation activation; shares compounds with PGC1a acetyl up; primary mouse hepatocytes, G6PC mRNA qPCR, forskolin; G6PC suppression (normalized activity, % of positive control; higher = more suppression), % at 26 µM; 240 tested, under 10 active; AID 743463;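 active means dose curves showing G6PC suppression whose half-maximal dose is at most twice the top valid dose; inconclusive means flat curves with moderate negative activity, or unreliable fits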;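 further: G6PC expression relative to GAPDH housekeeping gene as delta delta Ct; 0% = median of neutral control wells and 100% = median of positive control wells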
PCK1 hep suppr: hepatocyte PCK1 expression change via PGC-1a acetylation activation; PCK1 expression decrease, unspecified at 26 µM; primary mouse hepatocytes, PCK1 mRNA qPCR, forskolin-stimulated; 230 tested, under 10 active; shares compounds with PGC1a acetyl up; AID 743465;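 active means compounds lowering PCK1 expression whose fitted half-maximal concentration is at most twice the top tested dose; inconclusive means flat fit with moderate opposite-direction effect, or poor fit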;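 further: values are delta delta Ct of PCK1 relative to GAPDH; higher delta delta Ct means lower PCK1 expression so positive values indicate hits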
PGC1a hep suppr: hepatocyte PGC-1a expression change via PGC-1a acetylation activation; shares compounds with PGC1a acetyl up; primary mouse hepatocytes, PGC-1a mRNA qPCR, forskolin; top dose 26 µM; max activity (PGC-1a expression decrease), %; 240 tested, under 10 active; AID 743467;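 active means compound lowering PGC-1a expression with fitted half-maximal concentration at most twice its top tested dose; inconclusive means flat curve with moderate opposite-direction effect, or poor fit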;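 further: 0% = neutral control wells median and 100% = positive control wells median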
* marks the source's active call; other numbers are inactive results; i = inactive; ? = inconclusive; [ ] = another dose, or the depositor's remark.

SMILES	PGC1a acetyl up	others
Cc1ccc(NC(=O)c2c(C)nn(-c3ccccc3)c2Cl)c(C)c1	-41.3
O=C(O)C1CCCN1S(=O)(=O)c1cc(Cl)ccc1Cl (configuration not stated)	-42.5
O=C(NC1CCCCCCC1O)c1ccccc1 (configuration not stated)	-57.1
COc1cc(NS(=O)(=O)c2ccc(N)cc2)nc(OC)n1	-56.8
Cc1ccc(C(=O)NNC(=O)c2cccc(Br)c2)cc1	-63.2
COC(=O)Cn1ccc(-c2ccc(Cl)cc2)c(C#N)c1=O	-49.4
CCNC(=O)C1(C)CCCN1Cc1ccccc1Cl (configuration not stated)	-48.6	PCK1 hep suppr=22.1;PGC1a hep suppr=23.6
O=[N+]([O-])c1ccc(Oc2cccc(F)c2)c2ccncc12	-70.6
C[C@@H]1CN([C@H](C)CO)C(=O)c2cc(N(C)C)ccc2O[C@@H](C)CCCCO[C@H]1CN(C)C(=O)Nc1ccccc1	67.1*	G6PC hep suppr=-5.2[23.5 µM];PCK1 hep suppr=-7.95[23.5 µM];PGC1a hep suppr=16.9
CS(=O)(=O)N(CC(=O)N1CCN(c2ccccc2)CC1)c1cccc(Br)c1	-43.4
C[C@@H]1CN([C@H](C)CO)C(=O)c2cc(NC(=O)Cc3ccccc3)ccc2O[C@@H]1CN(C)Cc1ccncc1	-49.4
O=C(Nc1ccc2c(c1)C(=O)N(c1ccccc1)C2=O)c1cccs1	-52.7
CO[C@@H]1CN(C)C(=O)c2cc(NS(=O)(=O)c3ccc(Cl)cc3)ccc2OC[C@H](C)N(C)C[C@H]1C	-60.1
O=C(Cc1csc(N2CCOCC2)n1)N/N=C/c1cccc(O)c1	-55.9
O=C(Nc1cnc2ccccc2c1)c1cccnc1	267.2*	PCK1 hep suppr=-14.8;PGC1a hep suppr=-29.5
O=C(CCCCCN1C(=O)c2cccc3cccc(c23)C1=O)NCc1cccnc1	493.7*
O=C(O)c1cccc(N2C(=O)CSC2c2c(F)cccc2Cl)c1 (configuration not stated)	56.3*
C[C@@H]1CN([C@H](C)CO)C(=O)c2c(c3ccccc3n2C)-c2ccccc2CO[C@@H]1CN(C)C(=O)c1ccccc1	57.7*	G6PC hep suppr=73.4;PCK1 hep suppr=?;PGC1a hep suppr=?
CN1Cc2c(N3CCOCC3)nc3sc(C(=O)c4ccc(Br)cc4)c(N)c3c2CC1(C)C	82.6*	G6PC hep suppr=234.8;PCK1 hep suppr=208;PGC1a hep suppr=48.5
CC(C)[C@H]1COCCS(=O)(=O)N1Cc1ccccc1F	-49.7
CCCC[C@@]1(C2CCCC2)Cc2cc(OCC(=O)O)c(Cl)c(Cl)c2C1=O	-95.0
COc1ccc2nc(C)cc(N/N=C/c3ccc(F)cc3)c2c1	-93.7
Cc1ccc(CN(CC(O)COc2cccc3[nH]cc(C)c23)C(C)(C)C)cc1 (configuration not stated)	89.6*	G6PC hep suppr=468.9;PCK1 hep suppr=301;PGC1a hep suppr=165.4
CCCN(CC)c1ncnc2[nH]ncc12	-44.2
COc1ccccc1CNS(=O)(=O)c1cc(C)ccc1OC	-43.2
SMILES	PGC1a acetyl up	others
C[C@H]1CN([C@@H](C)CO)C(=O)c2cc(C#Cc3ccccc3)cnc2O[C@@H]1CN(C)C(=O)c1ccccc1F	-45.9
COc1ccc(S(=O)(=O)N(C)CC(=O)Nc2cccc(C(C)=O)c2)cc1Cl	?	G6PC hep suppr=16.8;PCK1 hep suppr=13.4;PGC1a hep suppr=?
CCCCOc1ccc(/C=C/C(=O)OCC(=O)c2c(N)n(C)c(=O)n(C)c2=O)cc1OCC	-46.8
CCC(C)NCCOCCOc1ccc(C)cc1OC (configuration not stated)	-49.5
O=C(Nc1nc(C2C3CC4CC(C3)CC2C4)cs1)c1cc2cc([N+](=O)[O-])ccc2oc1=O (configuration not stated)	52.5*
COC(=O)c1ccc(NC(=O)c2cccnc2)cc1	127.2*	PCK1 hep suppr=67.6;PGC1a hep suppr=?
COc1ccc2c3c(n(C)c2c1)[C@H](CO)NCC31CCN(Cc2cc(-c3ccccc3)on2)CC1	-68.9
CC(C)c1ccccc1NC(=O)Cn1c(-c2ccccc2Cl)nc2ccccc21	-43.3
Cc1ccc(-n2cccn2)c(CN2CCCC(C(=O)c3sccc3C)C2)c1 (configuration not stated)	68.3*	PGC1a hep suppr=?
Cc1ccc(CN(C(=O)Cn2nnc3ccccc32)C(C(=O)NCc2ccco2)c2cccs2)cc1 (configuration not stated)	-45.6
CCN(CC)CC(=O)N1c2ccccc2CCc2ccc(NC(=O)c3cc(OC)c(OC)c(OC)c3)cc21	-41.2	G6PC hep suppr=i;PCK1 hep suppr=?;PGC1a hep suppr=131.2
COc1cc(-c2cnc3c(NC(C)=O)cc(-c4ccccc4CN(C)C)cn23)cc(OC)c1OC	?	G6PC hep suppr=505.4;PCK1 hep suppr=84.1;PGC1a hep suppr=54.6
O=C(Nc1ccc(OCC(=O)N2CCC(Cc3ccccc3)CC2)cc1)c1ccco1	67.4*	PCK1 hep suppr=0.009;PGC1a hep suppr=22.9
CCOC(=O)C(C)n1cnc2c(nnn2-c2ccc(C)cc2)c1=O (configuration not stated)	-66.7	G6PC hep suppr=51.8;PCK1 hep suppr=-30.5[8 µM];PGC1a hep suppr=?
CCS(=O)(=O)c1ccc2oc(Nc3ccccc3Br)nc2c1	-51.8
COc1ccc(/C=N/NC(=O)c2ccc(NC(=O)c3cccc([N+](=O)[O-])c3)cc2)c(OC)c1	-96.6

Screening data from PubChem BioAssay.
